Calls of active or inactive are those of the source. The calls are words filed in the database; no cut-off is given here.
What was measured:
Mus musculus [1] = test: Toxicity in nude BALB/c mouse xenografted with FU-resistant human HCT8 cells assessed as abnormal weight changes in liver at 59.4 umol/kg administered as via oral gavage daily for 21 days; format: organism-based, HCT-8; settings: in vivo, 504 h
In short: (§1)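 Male BALB/c nude mice, 6-8 weeks old, inoculated s.c. in right flank with HCT-8/5-FU cells (2 × 10^6/mouse). Once tumors reached 180-200 mm3 (9-11 days post-implantation), mice were randomized and dosed by gavage daily for 21 consecutive days in cremophor-EL/DMSO/PBS (1:1:8) (vehicle alone 0.2 mL). Body weights recorded on day 1 and day 21. Organ size, color and weights were inspected for liver, kidney, lung and heart. n = 8 per group; mean ± SD.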

Mus musculus [2] = test: Toxicity in nude BALB/c mouse xenografted with FU-resistant human HCT8 cells assessed as abnormal weight changes in kidney at 59.4 umol/kg administered as via oral gavage daily for 21 days; format: organism-based, HCT-8; settings: in vivo, 504 h
In short: (§2)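 Male BALB/c nude mice aged 6-8 weeks, implanted s.c. in the right flank with HCT-8/5-FU cells (2 × 10^6). Once tumors reached 180-200 mm3 (days 9-11), randomized to daily gavage for 21 days in cremophor-EL/DMSO/PBS (1:1:8), 0.2 mL. At the end, liver, kidney, lung and heart checked for size, colour and weight. n = 8 per group.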

HCT-8 [3] = test: Inhibition of HIF-1alpha protein expression in FU-resistant human HCT8 cells at 1 uM incubated for 24 hrs by Western blotting method; format: functional, cell-based
In short: (§3)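 Cells (1 x 10^6) grown 24 h in 6 cm dishes, then exposed in duplicate for 24 h to 0.25, 0.5 or 1 µM compound, with or without PTIO. Lysates (20 µg/lane) were run on 7.5% SDS-PAGE, blotted to PVDF and blocked in 5% milk. HRP secondaries with ECL detection; bands quantified by densitometry against β-actin or GAPDH. Three separate experiments, mean ± SD.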

HCT-8 [4] = test: Inhibition of BCRP protein expression in FU-resistant human HCT8 cells at 1 uM incubated for 24 hrs by Western blotting method; format: functional, cell-based; in short: as §3
[5] = biological target: T1, Multidrug resistance-associated protein 1 (Homo sapiens, UniProt P33527); test: Induction of nitrosylation of MRP1 protein in FU-resistant human HCT8 cells at 1 uM incubated for 24 hrs by Western blotting method; format: cell-based; settings: hct-8, 24 h
In short: (§4)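 HCT-8/5-FU cells (1 × 10^6) treated in duplicate for 24 h with 0.25, 0.5 or 1 µM test compound or 1 µM reference, with or without PTIO. Lysates immunoprecipitated overnight at 4 °C with anti-nitrotyrosine antibody on protein G beads. Eluates blotted with specific anti-Pgp, anti-MRP1 or anti-BCRP antibodies and quantified by densitometry. Mean ± SD of three experiments.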

Mus musculus [6] = test: Toxicity in nude BALB/c mouse xenografted with FU-resistant human HCT8 cells assessed as abnormal color changes in kidney at 59.4 umol/kg administered as via oral gavage daily for 21 days; format: organism-based, HCT-8; settings: in vivo, 504 h; in short: as §2
CCD-841CoN = test: Induction of nitric oxide release in human CCD-841-CoN cells at 100 uM incubated for 150 mins by Griess assay; format: functional, cell-based
In short: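 Cells (1 × 10^6/well) treated in triplicate with compound at 100 µM for 150 min. Lysates mixed with Griess reagent for 10 min at 37 °C and read at 540 nm. Nitrite quantified from a sodium nitrite standard curve; 0.4% DMSO-treated cells served as background. Mean ± SD of three experiments.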

HCT-8 [7] = test: Antiproliferative activity against 5-FU resistant human HCT8 cells assessed as inhibition of cell proliferation at 0.25 uM after 24 hrs by MTT assay; format: functional, cell-based
HCT-8 [8] = test: Antiproliferative activity against human HCT8 cells assessed as inhibition of cell proliferation at 0.25 uM dosed 1 hr after NO scavenger carboxy-PTIO treatment and measured after 24 hrs by MTT assay; format: functional
HCT-8 [9] = test: Induction of apoptosis in human HCT8 cells incubated for 24 hrs by FITC-Annexin-V and propidium iodide staining based flow cytometry; format: functional, cell-based
HCT-8 [10] = test: Inhibition of HIF-1alpha protein expression in human HCT8 cells at 0.25 to 1 uM incubated for 24 hrs by Western blotting method; format: functional, cell-based; in short: as §3
HCT-8 [11] = test: Inhibition of HIF-1alpha protein expression in FU-resistant human HCT8 cells at 0.25 to 1 uM incubated for 24 hrs by Western blotting method; format: functional, cell-based; in short: as §3
HCT-8 [12] = test: Inhibition of ERK protein phosphorylation in human HCT8 cells at 0.25 to 1 uM incubated for 24 hrs by Western blotting method; format: cell-based; in short: as §3
HCT-8 [13] = test: Inhibition of MRP1 protein expression in FU-resistant human HCT8 cells at 1 uM in presence of NO scavenger carboxy-PTIO incubated for 24 hrs by Western blotting method; format: functional, cell-based; in short: as §3
[14] = biological target: T1, Multidrug resistance-associated protein 1; test: Induction of nitrosylation of MRP1 protein in FU-resistant human HCT8 cells at 0.25 to 1 uM incubated for 24 hrs by Western blotting method; format: cell-based; settings: hct-8, 24 h; in short: as §4
Mus musculus [15] = test: Toxicity in ICR mouse assessed as general activity changes at 0.60 x 10^3 to 2.38 x 10^3 umol/kg administered as single dose via oral gavage measured up to 14 days post treatment; format: organism-based; settings: in vivo, 336 h
In short: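 Adult ICR mice of either sex were randomised and given a single oral gavage dose of 500, 1000, 1500 or 2000 mg/kg in cremophor-EL/DMSO/PBS (1:1:8). Survival, behaviour, water and food intake, body weight and activity were monitored for up to 14 days. Body weights were taken on days 0, 7 and 14.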

[16] = Toxicity in female ICR mouse assessed as mouse mortality at 2.38 x 10^3 umol/kg administered as single dose via oral gavage measured up to 14 days post treatment; format: organism-based; settings: in vivo
In short: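 Female or male adult ICR mice, 10 per sex group, were randomised and given a single oral gavage dose of 2,000 mg/kg in cremophor-EL/DMSO/PBS (1:1:8). Total mortality was recorded over days 1–14, and body weight on days 0, 7 and 14 as mean ± SD.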

Mus musculus [17] = test: Toxicity in female ICR mouse assessed as body weight level at 2.38 x 10^3 umol/kg administered as single dose via oral gavage measured on day 7 post treatment (reference value: 19.8 +/- 0.92 g); format: organism-based; settings: in vivo
Mus musculus [18] = test: Toxicity in female ICR mouse assessed as body weight level at 2.38 x 10^3 umol/kg administered as single dose via oral gavage measured on day 14 post treatment (reference value: 19.5 +/- 0.85 g); format: organism-based; settings: in vivo
Mus musculus [19] = test: Toxicity in male ICR mouse assessed as body weight level at 2.38 x 10^3 umol/kg administered as single dose via oral gavage measured on day 14 post treatment (reference value: 19.5 +/- 0.85 g); format: organism-based; settings: in vivo
Mus musculus [20] = test: Toxicity in nude BALB/c mouse xenografted with FU-resistant human HCT8 cells assessed as body weight level at 17.8 umol/kg administered as via oral gavage daily for 21 days (reference value: 22.3 +/- 1.9 g); format: organism-based, HCT-8; settings: in vivo, 504 h; in short: as §1
Mus musculus [21] = test: Toxicity in nude BALB/c mouse xenografted with FU-resistant human HCT8 cells assessed as abnormal color changes in kidney at 17.8 to 35.7 umol/kg administered as via oral gavage daily for 21 days; format: organism-based, HCT-8; settings: in vivo, 504 h; in short: as §2

T1 sequence (P33527 whole entry): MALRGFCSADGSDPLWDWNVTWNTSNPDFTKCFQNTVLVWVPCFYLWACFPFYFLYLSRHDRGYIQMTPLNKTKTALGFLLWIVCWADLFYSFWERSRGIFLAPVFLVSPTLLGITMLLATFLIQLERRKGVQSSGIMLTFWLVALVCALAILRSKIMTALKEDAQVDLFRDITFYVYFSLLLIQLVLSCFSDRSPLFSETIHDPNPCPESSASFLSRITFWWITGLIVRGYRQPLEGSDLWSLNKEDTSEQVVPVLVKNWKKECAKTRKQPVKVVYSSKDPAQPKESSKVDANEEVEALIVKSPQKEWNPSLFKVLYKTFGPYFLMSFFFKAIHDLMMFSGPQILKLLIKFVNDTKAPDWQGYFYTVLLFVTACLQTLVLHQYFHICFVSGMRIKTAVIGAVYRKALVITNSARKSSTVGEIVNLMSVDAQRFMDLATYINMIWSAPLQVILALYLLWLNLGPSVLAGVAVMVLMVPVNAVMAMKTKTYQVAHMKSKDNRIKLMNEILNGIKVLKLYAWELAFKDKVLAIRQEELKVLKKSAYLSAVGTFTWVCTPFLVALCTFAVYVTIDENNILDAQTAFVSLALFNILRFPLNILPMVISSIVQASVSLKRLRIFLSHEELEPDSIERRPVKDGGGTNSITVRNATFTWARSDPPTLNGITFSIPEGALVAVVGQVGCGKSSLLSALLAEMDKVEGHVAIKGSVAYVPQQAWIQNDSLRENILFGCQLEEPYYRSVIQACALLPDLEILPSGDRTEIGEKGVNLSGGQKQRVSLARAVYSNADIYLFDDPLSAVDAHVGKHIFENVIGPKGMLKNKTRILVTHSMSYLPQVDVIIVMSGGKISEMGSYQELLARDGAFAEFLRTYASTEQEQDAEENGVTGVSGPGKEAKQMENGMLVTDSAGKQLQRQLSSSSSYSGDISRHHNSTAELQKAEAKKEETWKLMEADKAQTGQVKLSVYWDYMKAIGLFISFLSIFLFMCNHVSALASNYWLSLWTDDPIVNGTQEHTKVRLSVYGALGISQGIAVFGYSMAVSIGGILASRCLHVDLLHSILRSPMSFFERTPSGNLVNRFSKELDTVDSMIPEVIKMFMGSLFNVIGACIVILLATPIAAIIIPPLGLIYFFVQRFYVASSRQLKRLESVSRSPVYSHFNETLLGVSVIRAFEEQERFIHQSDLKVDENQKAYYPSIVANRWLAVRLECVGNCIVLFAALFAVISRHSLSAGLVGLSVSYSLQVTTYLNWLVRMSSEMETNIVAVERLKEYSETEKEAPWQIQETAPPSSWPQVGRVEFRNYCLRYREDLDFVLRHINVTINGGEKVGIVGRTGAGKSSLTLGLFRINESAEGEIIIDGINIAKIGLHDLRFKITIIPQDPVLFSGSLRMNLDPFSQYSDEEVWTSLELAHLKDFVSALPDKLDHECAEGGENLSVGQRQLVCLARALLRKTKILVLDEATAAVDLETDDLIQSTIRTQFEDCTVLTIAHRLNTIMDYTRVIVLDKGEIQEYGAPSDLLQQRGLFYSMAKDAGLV

Compound: COC(=O)[C@]12CCC(C)(C)C[C@H]1[C@H]1C(=O)C=C3[C@@]4(C)C=C(C#N)C(=O)C(C)(C)[C@@H]4CC[C@@]3(C)[C@]1(C)CC2 [BARDOXOLONE METHYL]
- Activity (Mus musculus [1]): Non-toxic
- Activity (Mus musculus [2]): Non-toxic
- inhibition (HCT-8 [3]): Active
- inhibition (HCT-8 [4]): inactive
- Activity [5]: Not Active
- Activity (Mus musculus [6]): Non-toxic

Compound: CC1(C)CC[C@]2(C(=O)NCC(=O)OCC#CCOc3no[n+]([O-])c3S(=O)(=O)c3ccccc3)CC[C@]3(C)[C@H](C(=O)C=C4[C@@]5(C)C=C(C#N)C(=O)C(C)(C)[C@@H]5CC[C@]43C)[C@@H]2C1
- Activity (CCD-841CoN): inactive
- Activity (HCT-8 [7]): Active
- inhibition (HCT-8 [8]): inactive
- Activity (HCT-8 [9]): Dose-dependent effect
- inhibition (HCT-8 [10]): Dose-dependent effect
- inhibition (HCT-8 [11]): Dose-dependent effect
- inhibition (HCT-8 [12]): Dose-dependent effect
- inhibition (HCT-8 [13]): inactive
- Activity [14]: Dose-dependent effect
- Activity (Mus musculus [15]): Non-toxic
- mortality at 336 h [16]: 0%
- Activity (Mus musculus [17]): 25 g
- Activity (Mus musculus [18]): 30 g
- Activity (Mus musculus [19]): 31.9 g
- Activity (Mus musculus [20]): 17.5 g
- Activity (Mus musculus [21]): Non-toxic

Reference: ChEMBL document CHEMBL3414437, “Synthesis of CDDO-amino acid-nitric oxide donor trihybrids as potential antitumor agents against both drug-sensitive and drug-resistant colon cancer” (J Med Chem, 2015)
